For series [1], the target named is Mitogen-activated protein kinase 14 (Homo sapiens, UniProt Q16539). The series is described as follows: Inhibition of P38alpha (unknown origin). In outline: (§1)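 Biochemical inhibition assays run by a contract screening service as a panel: ABL1 mutants H396P, M351T, Q252H, T315I and Y253F, plus P38α/MAPK14.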
Series [2] deals with Tyrosine-protein kinase ABL1 (Homo sapiens, UniProt P00519, T315I). The series can be described thus: Inhibition of Abl1 kinase T315I mutant (unknown origin). In outline: as §1
The nature of series [3]: Apparent permeability of the compound by PAMPA assay. The series is classed as ADME. In outline:
(§2)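 In vitro ADME run by a contract lab: human microsomal stability and parallel artificial membrane permeability assay (PAMPA).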
For orientation: The PAMPA barrier holds no transporters, so it reflects passive diffusion.

Series [4] deals with Tyrosine-protein kinase ABL1 (Homo sapiens, UniProt P00519, Q252H). The series is described as follows: Inhibition of Abl1 kinase Q252H mutant (unknown origin). In a few lines:
as §1

Series [5] concerns the target T1, Tyrosine-protein kinase ABL1 (Homo sapiens, UniProt P00519). The series is described as follows: Inhibition of wild type Abl1 kinase (unknown origin).
For series [6], the target named is Tyrosine-protein kinase ABL1 (Homo sapiens, UniProt P00519, M351T). The series is described as follows: Inhibition of Abl1 kinase M351T mutant (unknown origin). In outline:
as §1

The target in series [7] is Tyrosine-protein kinase ABL1 (Homo sapiens, UniProt P00519, Y253F). The series can be described thus: Inhibition of Abl1 kinase Y253F mutant (unknown origin). In outline: as §1
Series [8] can be described thus: Intrinsic clearance in human liver microsomes. The settings on record: read-out: CLH. The series is classed as ADME, Microsome. In a few lines:
as §2

Series [9] concerns the target T2, Tyrosine-protein kinase ABL2 (Homo sapiens, UniProt P42684). The series is described as follows: Inhibition of Abl2 kinase (unknown origin) using Tyr 6 peptide as substrate assessed as residual enzyme activity after every 10 secs measured for 10 mins by platform assay.
The target in series [10] is Tyrosine-protein kinase ABL1 (Homo sapiens, UniProt P00519, H396P). The series can be described thus: Inhibition of Abl1 kinase H396P mutant (unknown origin). In outline: as §1
The target in series [11] is T2, Tyrosine-protein kinase ABL2. The series can be described thus: Inhibition of Abl2 kinase (unknown origin) using Tyr 6 peptide as substrate assessed as residual enzyme activity after every 10 secs measured for 10 mins.
The target in series [12] is T1, Tyrosine-protein kinase ABL1. The series can be described thus: Inhibition of Abl1 kinase (unknown origin) using Tyr 6 peptide as substrate assessed as residual enzyme activity after every 10 secs measured for 10 mins by platform assay.
Series [13] shares this target. The series can be described thus: Inhibition of Abl1 kinase (unknown origin) using Tyr 6 peptide as substrate assessed as residual enzyme activity after every 10 secs measured for 10 mins.

The values below come from ChEMBL document CHEMBL2321864, “Rapid discovery of a novel series of Abl kinase inhibitors by application of an integrated microfluidic synthesis and screening platform” (J Med Chem, 2013).

Chain of Mitogen-activated protein kinase 14 (Q16539 whole entry): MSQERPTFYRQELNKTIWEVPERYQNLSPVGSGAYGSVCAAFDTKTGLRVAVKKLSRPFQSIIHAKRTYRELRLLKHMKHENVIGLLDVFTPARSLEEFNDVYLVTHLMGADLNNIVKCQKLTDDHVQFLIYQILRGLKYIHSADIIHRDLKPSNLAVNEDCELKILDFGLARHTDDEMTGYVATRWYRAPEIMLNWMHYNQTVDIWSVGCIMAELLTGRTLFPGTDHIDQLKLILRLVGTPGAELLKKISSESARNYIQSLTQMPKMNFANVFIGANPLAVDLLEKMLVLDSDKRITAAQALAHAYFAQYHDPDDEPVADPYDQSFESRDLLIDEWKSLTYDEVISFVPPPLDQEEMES
T2 sequence (P42684 whole entry): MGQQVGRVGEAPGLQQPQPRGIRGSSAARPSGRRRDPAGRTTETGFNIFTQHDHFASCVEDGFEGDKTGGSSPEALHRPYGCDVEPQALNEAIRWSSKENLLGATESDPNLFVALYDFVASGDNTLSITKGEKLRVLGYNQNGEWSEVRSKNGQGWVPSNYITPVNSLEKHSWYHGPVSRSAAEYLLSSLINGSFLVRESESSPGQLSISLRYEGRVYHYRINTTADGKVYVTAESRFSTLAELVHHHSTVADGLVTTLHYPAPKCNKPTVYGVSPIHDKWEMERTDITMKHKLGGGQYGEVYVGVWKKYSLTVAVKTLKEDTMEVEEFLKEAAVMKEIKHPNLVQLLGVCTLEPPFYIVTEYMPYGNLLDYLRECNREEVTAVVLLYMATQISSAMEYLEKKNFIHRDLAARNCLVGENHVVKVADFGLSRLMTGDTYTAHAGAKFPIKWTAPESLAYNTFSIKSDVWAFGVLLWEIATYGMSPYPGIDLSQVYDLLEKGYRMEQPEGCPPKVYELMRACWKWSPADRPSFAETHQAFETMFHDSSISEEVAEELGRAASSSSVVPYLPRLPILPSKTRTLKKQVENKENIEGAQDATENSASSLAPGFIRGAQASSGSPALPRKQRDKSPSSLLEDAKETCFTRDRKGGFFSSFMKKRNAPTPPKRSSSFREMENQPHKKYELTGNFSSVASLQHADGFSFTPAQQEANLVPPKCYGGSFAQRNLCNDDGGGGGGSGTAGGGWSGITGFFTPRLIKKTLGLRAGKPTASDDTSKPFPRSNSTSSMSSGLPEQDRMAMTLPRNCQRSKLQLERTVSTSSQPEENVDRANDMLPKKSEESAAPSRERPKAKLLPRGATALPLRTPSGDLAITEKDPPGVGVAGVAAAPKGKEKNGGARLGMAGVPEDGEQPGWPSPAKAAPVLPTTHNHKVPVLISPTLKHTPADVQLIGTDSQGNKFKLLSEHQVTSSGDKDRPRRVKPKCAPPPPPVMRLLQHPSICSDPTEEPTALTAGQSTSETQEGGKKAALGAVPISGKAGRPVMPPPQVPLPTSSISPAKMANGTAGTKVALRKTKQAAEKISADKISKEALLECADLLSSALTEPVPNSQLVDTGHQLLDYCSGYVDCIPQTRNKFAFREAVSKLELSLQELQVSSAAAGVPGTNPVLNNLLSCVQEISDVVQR

In the case of `CN1CCN(Cc2ccc(NC(=O)Nc3cc(C#Cc4cncc5nccn45)n(C)n3)cc2C(F)(F)F)CC1`, the IC50 (usually the concentration at which inhibition is half-maximal) in series [1] worked out at 35 nM; in series [2], 1.9 nM; in series [4] it was 1.6 nM; in series [5] it was 1.6 nM; in [6] it was 0.9 nM; in series [7] it was 0.9 nM. Also, the IC50 is 11 nM in series [9]; 0.7 nM in series [10]; 15 nM in [11]; 2 nM in [12]; 12 nM in [13]. For the same compound, in series [3], the Papp (commonly a coefficient for how fast a substance crosses the barrier) worked out at 0.1 ×10⁻⁶ cm/s. The microsomal CLint in [8] was determined as 76 µL/min/mg.

In the case of `Cc1ccc(C(=O)Nc2ccc(CN3CCN(C)CC3)c(C(F)(F)F)c2)cc1C#Cc1cncc2nccn12`, the IC50 is 43 nM in series [1]; 0.4 nM in series [2]; 0.5 nM in series [4]; 0.6 nM in series [5]; 0.3 nM in series [6]; 0.3 nM in series [7]. For the same compound, the IC50 in series [9] stood at 2 nM; in [10], 0.3 nM; in series [11], 1 nM; in series [12], 0.2 nM; in series [13], 1 nM. In series [3], the Papp stood at 26 ×10⁻⁶ cm/s. Moreover, the microsomal CLint in [8] came out at 90 µL/min/mg.

On to `CN1CCN(Cc2ccc(NC(=O)Nc3cc(C#Cc4cnc5cnccn45)n(C)n3)cc2C(F)(F)F)CC1`, for which the IC50 in [1] was determined as 35 nM; in series [2], 0.8 nM; in series [4], 1 nM; in series [5], 1 nM; in series [6], 0.5 nM; in [7], 0.4 nM. Further, the IC50 in series [9] was determined as 3 nM; in series [10], 0.3 nM; in [11] it was 10 nM; in series [12], 0.4 nM; in series [13] it was 7 nM. The Papp in series [3] amounted to 0.2 ×10⁻⁶ cm/s. Moreover, the microsomal CLint in series [8] came out at 51 µL/min/mg.

For `CN1CCN(Cc2ccc(NC(=O)Nc3cc(C#Cc4cnc5cccnn45)n(C)n3)cc2C(F)(F)F)CC1`, the IC50 in series [1] was found to be 24 nM; in [2] it was 0.4 nM; in series [4], 0.7 nM; in series [5], 1 nM; in series [6], 0.4 nM; in series [7], 0.4 nM. In addition, the IC50 came out at 47 nM in series [9]; 0.2 nM in [10]; 6 nM in series [11]; 27 nM in series [12]; 12 nM in [13]. For the same compound, the Papp in [3] turned out to be 2 ×10⁻⁶ cm/s. In addition, the microsomal CLint in series [8] amounted to 29 µL/min/mg.
